Values after ≈ are worked out from the molar mass of the structure shown.
Assays:
[1] = tested on: Bel-7402; assay: Antiproliferative activity against Bel7402 cells after 72 hrs by MTT assay; format: functional, cell-based; conditions: Homo sapiens, Bel-7402, 72 h
Procedure, shortened: (§1)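 Cells were exposed to compound for 72 h. MTT in RPMI-1640 was then added and incubated for a further 4 h at 37 °C. Three replicate wells were used per point. IC50 for cell-viability inhibition was calculated from three independent experiments.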

[2] = Antiproliferative activity against ECA109 cells after 72 hrs by MTT assay; format: functional, cell-based; conditions: Homo sapiens, ECa-109, 72 h; procedure, shortened: as §1
[3] = tested on: PC-3; assay: Antiproliferative activity against PC3 cells after 72 hrs by MTT assay; format: functional, cell-based; conditions: Homo sapiens, PC-3, 72 h; procedure, shortened: as §1
[4] = tested on: MCF7; assay: Antiproliferative activity against MCF7 cells after 72 hrs by MTT assay; format: functional, cell-based; conditions: Homo sapiens, MCF7, 72 h; procedure, shortened: as §1
[5] = tested on: HL-60; assay: Antiproliferative activity against HL60 cells after 72 hrs by MTT assay; format: functional, cell-based; conditions: Homo sapiens, HL-60, 72 h; procedure, shortened: as §1
[6] = tested on: A549; assay: Antiproliferative activity against A549 cells after 72 hrs by MTT assay; format: functional, cell-based; conditions: Homo sapiens, A549, 72 h; procedure, shortened: as §1
[7] = tested on: HL-60; assay: Induction of apoptosis in HL60 cells assessed as DNA fragmentation at 0.5 ug/mL after 48 hrs by flow cytometry; format: functional, Homo sapiens
Procedure, shortened: (§2)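 HL-60 cells in exponential growth were treated for 48 h. They were washed twice in PBS and fixed in 70% ethanol at −20 °C. Cells were then RNase-treated for 1 h at 37 °C and stained with propidium iodide for 30 min at 4 °C. DNA content of 2 × 10⁴ cells was read by flow cytometry, and the sub-G0/G1 fraction was taken as apoptotic.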

[8] = tested on: HL-60; assay: Induction of apoptosis in HL60 cells assessed as DNA fragmentation at 1.0 ug/mL after 48 hrs by flow cytometry; format: functional, Homo sapiens; procedure, shortened: as §2
[9] = tested on: HL-60; assay: Induction of apoptosis in HL60 cells assessed as DNA fragmentation at 2 ug/mL after 48 hrs by flow cytometry; format: functional, Homo sapiens; procedure, shortened: as §2
[10] = tested on: CCRF S-180; assay: Antitumor activity against S180 cells inoculated in ICR mouse assessed as tumor weight at 80 mg/kg, ip after 8 days; format: functional; conditions: route intraperitoneal
Procedure, shortened: (§3)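 S180 sarcoma was first passaged in mice for 7 days, then 2.5 × 10⁶ viable cells/mouse were injected s.c. into the armpit of female ICR mice. Compound was given i.p. once daily for 7 consecutive days, starting 24 h after inoculation. Group sizes were 10, or 20 for the saline control. Cyclophosphamide 50.0 mg/kg was the positive control. On day 8 tumors were excised and weighed, and inhibition = (C − T)/C × 100 using mean tumor weights.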

[11] = tested on: CCRF S-180; assay: Antitumor activity against S180 cells inoculated in ICR mouse assessed as inhibition at 80 mg/kg, ip after 8 days relative to control; format: functional; conditions: CCRF S-180, ip, 192 h, route intraperitoneal; procedure, shortened: as §3
[12] = tested on: CCRF S-180; assay: Antitumor activity against S180 cells inoculated in ICR mouse assessed as inhibition at 50 mg/kg, ip after 8 days relative to control; parameters: scale not given: the % may be the effect or the level left; conditions: route intraperitoneal

CCOC12SN(c3ccc(NC(C)=O)cc3Cl)N=C1c1ccccc1OC2(OCC)c1ccc(Cl)cc1 (racemic)
IC50 [1]: 21.3 µg/mL (≈ 38.1 µM)
IC50 [2]: 9.6 µg/mL (≈ 17.2 µM)
IC50 [3]: 4.1 µg/mL (≈ 7.34 µM)
IC50 [4]: 23.3 µg/mL (≈ 41.7 µM)
IC50 [5]: 2.2 µg/mL (≈ 3.94 µM)
IC50 [6]: 4.2 µg/mL (≈ 7.52 µM)

CCOC12SN(c3ccc([N+](=O)[O-])cc3Cl)N=C1c1cc(C)ccc1OC2(OCC)c1cc2c(cc1Cl)OCO2 (racemic)
IC50 [1]: > 50 µg/mL
IC50 [2]: > 50 µg/mL
IC50 [3]: > 50 µg/mL
IC50 [4]: > 25 µg/mL
IC50 [5]: > 25 µg/mL
IC50 [6]: > 50 µg/mL

CCOC12SN(c3ccc([N+](=O)[O-])cc3Cl)N=C1c1cc(C)ccc1OC2(OCC)c1ccc(OC)cc1 (racemic)
IC50 [1]: 21.8 µg/mL (≈ 39.2 µM)
IC50 [2]: > 50 µg/mL
IC50 [3]: > 50 µg/mL
IC50 [4]: > 25 µg/mL
IC50 [5]: > 25 µg/mL
IC50 [6]: > 50 µg/mL

CCOC12SN(c3ccc(S(C)(=O)=O)cc3Cl)N=C1c1ccccc1OC2(OCC)c1ccc(Cl)cc1 (racemic)
IC50 [1]: 10.3 µg/mL (≈ 17.8 µM)
IC50 [2]: 5.9 µg/mL (≈ 10.2 µM)
IC50 [3]: 3.1 µg/mL (≈ 5.35 µM)
IC50 [4]: 4.1 µg/mL (≈ 7.07 µM)
IC50 [5]: 2.8 µg/mL (≈ 4.83 µM)
IC50 [6]: 4.9 µg/mL (≈ 8.46 µM)
Activity [7]: 3.9%
Activity [8]: 25.3%
Activity [9]: 68.3%
Activity [10]: 0.63 g
inhibition in vivo at 80 mg/kg [11]: 48.2%

CCOC12SN(c3ccc(S(C)(=O)=O)cc3Cl)N=C1c1ccccc1OC2(OCC)c1ccc(OC)cc1 (racemic)
IC50 [1]: 23.5 µg/mL (≈ 40.9 µM)
IC50 [2]: 5.9 µg/mL (≈ 10.3 µM)
IC50 [3]: 3.5 µg/mL (≈ 6.09 µM)
IC50 [4]: > 25 µg/mL
IC50 [5]: 1.8 µg/mL (≈ 3.13 µM)
IC50 [6]: 3.3 µg/mL (≈ 5.74 µM)

CCOC12SN(c3ccc(S(C)(=O)=O)cc3Cl)N=C1c1cc(C)ccc1OC2(OCC)c1ccc(Cl)cc1 (racemic)
IC50 [1]: 7.3 µg/mL (≈ 12.3 µM)
IC50 [2]: 11.5 µg/mL (≈ 19.4 µM)
IC50 [3]: 6 µg/mL (≈ 10.1 µM)
IC50 [4]: 2.5 µg/mL (≈ 4.21 µM)
IC50 [5]: 6 µg/mL (≈ 10.1 µM)
IC50 [6]: 10.3 µg/mL (≈ 17.4 µM)

CCOC12SN(c3ccc([N+](=O)[O-])cc3Cl)N=C1c1c(OC)cc(OC)c(Cl)c1OC2(OCC)c1ccccc1Cl (racemic)
IC50 [1]: > 50 µg/mL
IC50 [2]: > 50 µg/mL
IC50 [3]: > 50 µg/mL
IC50 [4]: > 25 µg/mL
IC50 [5]: > 25 µg/mL
IC50 [6]: > 50 µg/mL

CCOC12SN(c3ccc([N+](=O)[O-])cc3Cl)N=C1c1c(OC)cc(OC)c(Cl)c1OC2(OCC)c1ccc(Cl)cc1 (racemic)
IC50 [1]: > 50 µg/mL
IC50 [2]: > 50 µg/mL
IC50 [3]: 15.8 µg/mL (≈ 24.7 µM)
IC50 [4]: > 25 µg/mL
IC50 [5]: 6.7 µg/mL (≈ 10.5 µM)
IC50 [6]: > 50 µg/mL

CCOC12SN(c3ccc([N+](=O)[O-])cc3Cl)N=C1c1cc(C)ccc1OC2(OCC)c1cc(OC)c(OC)cc1Cl (racemic)
IC50 [1]: > 50 µg/mL
IC50 [2]: > 50 µg/mL
IC50 [3]: > 50 µg/mL
IC50 [4]: > 25 µg/mL
IC50 [5]: > 25 µg/mL
IC50 [6]: > 50 µg/mL

CCOC12SN(c3ccc([N+](=O)[O-])cc3Cl)N=C1c1ccccc1OC2(OCC)c1ccc(OC)cc1 (racemic)
IC50 [1]: 8.2 µg/mL (≈ 15.1 µM)
IC50 [2]: 9.6 µg/mL (≈ 17.7 µM)
IC50 [3]: 5.7 µg/mL (≈ 10.5 µM)
IC50 [4]: 23.3 µg/mL (≈ 43 µM)
IC50 [5]: 3.3 µg/mL (≈ 6.09 µM)
IC50 [6]: 5.1 µg/mL (≈ 9.41 µM)

CCOC12SN(c3ccc([N+](=O)[O-])cc3Cl)N=C1c1ccccc1OC2(OCC)c1ccc(Cl)cc1 (racemic)
IC50 [1]: 11.8 µg/mL (≈ 21.6 µM)
IC50 [2]: 6.9 µg/mL (≈ 12.6 µM)
IC50 [3]: 4.1 µg/mL (≈ 7.5 µM)
IC50 [4]: 15 µg/mL (≈ 27.5 µM)
IC50 [5]: 2.2 µg/mL (≈ 4.03 µM)
IC50 [6]: 3.8 µg/mL (≈ 6.95 µM)

CCOC12SN(c3ccc([N+](=O)[O-])cc3Cl)N=C1c1cc(C)ccc1OC2(OCC)c1ccc(Cl)cc1 (racemic)
IC50 [1]: 18.6 µg/mL (≈ 33.2 µM)
IC50 [2]: 14.8 µg/mL (≈ 26.4 µM)
IC50 [3]: > 50 µg/mL
IC50 [4]: > 25 µg/mL
IC50 [5]: > 25 µg/mL
IC50 [6]: 7.8 µg/mL (≈ 13.9 µM)

CCOC12SN(c3ccc([N+](=O)[O-])cc3Cl)N=C1c1c(OC)cc(OC)c(Cl)c1OC2(OCC)c1ccc(C)cc1 (racemic)
IC50 [1]: > 50 µg/mL
IC50 [2]: 7.3 µg/mL (≈ 11.8 µM)
IC50 [3]: 7.3 µg/mL (≈ 11.8 µM)
IC50 [4]: > 25 µg/mL
IC50 [5]: 16.8 µg/mL (≈ 27.1 µM)
IC50 [6]: > 50 µg/mL

CCOC12SN(c3ccc([N+](=O)[O-])cc3Cl)N=C1c1c(OC)cc(OC)c(Cl)c1OC2(OCC)c1ccc(OC)cc1 (racemic)
IC50 [1]: > 50 µg/mL
IC50 [2]: > 50 µg/mL
IC50 [3]: 19.2 µg/mL (≈ 30.2 µM)
IC50 [4]: > 25 µg/mL
IC50 [5]: 23.2 µg/mL (≈ 36.4 µM)
IC50 [6]: 17.7 µg/mL (≈ 27.8 µM)

COc1cc(OC)c2c(c1Cl)OC(OC)(c1ccc(Cl)cc1)C1(OC)SN(c3ccc([N+](=O)[O-])cc3Cl)N=C21 (racemic)
IC50 [1]: > 50 µg/mL
IC50 [2]: 5.7 µg/mL (≈ 9.3 µM)
IC50 [3]: 2.9 µg/mL (≈ 4.73 µM)
IC50 [4]: 5.5 µg/mL (≈ 8.97 µM)
IC50 [5]: 3.2 µg/mL (≈ 5.22 µM)
IC50 [6]: 5.4 µg/mL (≈ 8.81 µM)

CCOC12SN(c3ccc(S(C)(=O)=O)cc3Cl)N=C1c1c(OC)cc(OC)c(Cl)c1OC2(OCC)c1ccc(Cl)cc1 (racemic)
IC50 [1]: 24.8 µg/mL (≈ 36.8 µM)
IC50 [2]: 20.1 µg/mL (≈ 29.8 µM)
IC50 [3]: > 50 µg/mL
IC50 [4]: 12.6 µg/mL (≈ 18.7 µM)
IC50 [5]: 5.6 µg/mL (≈ 8.31 µM)
IC50 [6]: 14.5 µg/mL (≈ 21.5 µM)

CCOC12SN(c3ccc(S(C)(=O)=O)cc3Cl)N=C1c1cc(C)ccc1OC2(OCC)c1ccc(OC)cc1 (racemic)
IC50 [1]: 40.4 µg/mL (≈ 68.6 µM)
IC50 [2]: 1.5 µg/mL (≈ 2.55 µM)
IC50 [3]: 0.6 µg/mL (≈ 1.02 µM)
IC50 [4]: > 25 µg/mL
IC50 [5]: 0.6 µg/mL (≈ 1.02 µM)
IC50 [6]: 1.1 µg/mL (≈ 1.87 µM)

CCOC12SN(c3ccc(NC(C)=O)cc3Cl)N=C1c1cc(C)ccc1OC2(OCC)c1ccc(Cl)cc1 (racemic)
IC50 [1]: 10.5 µg/mL (≈ 18.3 µM)
IC50 [2]: 4.1 µg/mL (≈ 7.16 µM)
IC50 [3]: 2.4 µg/mL (≈ 4.19 µM)
IC50 [4]: 19.8 µg/mL (≈ 34.6 µM)
IC50 [5]: 1.3 µg/mL (≈ 2.27 µM)
IC50 [6]: 2.5 µg/mL (≈ 4.37 µM)

O=P1(N(CCCl)CCCl)NCCCO1 (stereo not given) [CYCLOPHOSPHAMIDE ANHYDROUS]
Activity [12]: 45.4%

O=C1CC(c2ccccc2)Oc2ccccc21 (stereo not given) [FLAVANONE]
IC50 [1]: > 50 µg/mL
IC50 [2]: 27.7 µg/mL (≈ 124 µM)
IC50 [3]: 16.6 µg/mL (≈ 74 µM)
IC50 [4]: > 25 µg/mL
IC50 [5]: 3.4 µg/mL (≈ 15.2 µM)
IC50 [6]: 14.2 µg/mL (≈ 63.3 µM)

Source: ChEMBL document CHEMBL1142889, “Synthesis and anticancer activity of a novel class of flavonoids: 2,4-diarylchromane[4,3-d]-delta(1,9b)-1,2,3-thiadiazolines” (Eur J Med Chem, 2007)
